Data published in ChEMBL document CHEMBL1921792, “Synthesis and anticonvulsant activity of trans- and cis-2-(2,6-dimethylphenoxy)-N-(2- or 4-hydroxycyclohexyl)acetamides and their amine analogs” (Bioorg Med Chem, 2011).

Legend:
[1] = tested on: Rattus norvegicus; assay: Neurotoxicity in rat assessed as neurological deficit at 125 mg/kg, po after 2 hrs; format: toxicity, organism-based; parameters: dose 125 mg/kg, route oral; settings: in vivo
Procedure, shortened: (§1)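 Rats given the compound, suspended in 0.5% methylcellulose, by the stated route and dose. Neurological deficit was recorded at the listed times as ataxia and loss of placing response and muscle tone. Reported as number of rats showing toxicity/number tested.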

[2] = tested on: Rattus norvegicus; assay: Neurotoxicity in rat assessed as neurological deficit at 125 mg/kg, po after 4 hrs; format: toxicity, organism-based; parameters: dose 125 mg/kg, route oral; settings: in vivo; procedure, shortened: as §1
[3] = tested on: Rattus norvegicus; assay: Neurotoxicity in rat assessed as neurological deficit at 125 mg/kg, po after 6 hrs; format: toxicity, organism-based; parameters: dose 125 mg/kg, route oral; settings: in vivo; procedure, shortened: as §1
[4] = tested on: Rattus norvegicus; assay: Neurotoxicity in rat assessed as neurological deficit at 125 mg/kg, po after 8 hrs; format: toxicity, organism-based; parameters: dose 125 mg/kg, route oral; settings: in vivo; procedure, shortened: as §1
[5] = tested on: Rattus norvegicus; assay: Neurotoxicity in rat assessed as neurological deficit at 125 mg/kg, po after 24 hrs; format: toxicity, organism-based; parameters: dose 125 mg/kg, route oral; settings: in vivo; procedure, shortened: as §1
[6] = tested on: Rattus norvegicus; assay: Neurotoxicity in rat assessed as neurological deficit at 250 mg/kg, po after 0.25 hrs; format: toxicity, organism-based; parameters: dose 250 mg/kg, route oral; settings: in vivo; procedure, shortened: as §1
[7] = tested on: Rattus norvegicus; assay: Neurotoxicity in rat assessed as neurological deficit at 250 mg/kg, po after 0.5 hrs; format: toxicity, organism-based; parameters: dose 250 mg/kg, route oral; settings: in vivo; procedure, shortened: as §1
[8] = tested on: Rattus norvegicus; assay: Neurotoxicity in rat assessed as neurological deficit at 250 mg/kg, po after 1 hr; format: toxicity, organism-based; parameters: dose 250 mg/kg, route oral; settings: in vivo; procedure, shortened: as §1
[9] = tested on: Rattus norvegicus; assay: Neurotoxicity in rat assessed as neurological deficit at 250 mg/kg, po after 2 hrs; format: toxicity, organism-based; parameters: dose 250 mg/kg, route oral; settings: in vivo; procedure, shortened: as §1
[10] = tested on: Rattus norvegicus; assay: Neurotoxicity in rat assessed as neurological deficit at 250 mg/kg, po after 4 hrs; format: toxicity, organism-based; parameters: dose 250 mg/kg, route oral; settings: in vivo; procedure, shortened: as §1
[11] = tested on: Rattus norvegicus; assay: Neurotoxicity in rat assessed as neurological deficit at 250 mg/kg, po after 6 hrs; format: toxicity, organism-based; parameters: dose 250 mg/kg, route oral; settings: in vivo; procedure, shortened: as §1
[12] = tested on: Rattus norvegicus; assay: Neurotoxicity in rat assessed as neurological deficit at 250 mg/kg, po after 8 hrs; format: toxicity, organism-based; parameters: dose 250 mg/kg, route oral; settings: in vivo; procedure, shortened: as §1
[13] = tested on: Rattus norvegicus; assay: Neurotoxicity in rat assessed as neurological deficit at 250 mg/kg, po after 24 hrs; format: toxicity, organism-based; parameters: dose 250 mg/kg, route oral; settings: in vivo; procedure, shortened: as §1
[14] = tested on: Rattus norvegicus; assay: Neurotoxicity in rat assessed as neurological deficit at 500 mg/kg, po after 0.25 hrs; format: toxicity, organism-based; parameters: dose 500 mg/kg, route oral; settings: in vivo; procedure, shortened: as §1
[15] = tested on: Rattus norvegicus; assay: Neurotoxicity in rat assessed as neurological deficit at 500 mg/kg, po after 0.5 hrs; format: toxicity, organism-based; parameters: dose 500 mg/kg, route oral; settings: in vivo; procedure, shortened: as §1
[16] = tested on: Rattus norvegicus; assay: Neurotoxicity in rat assessed as neurological deficit at 500 mg/kg, po after 1 hr; format: toxicity, organism-based; parameters: dose 500 mg/kg, route oral; settings: in vivo; procedure, shortened: as §1
[17] = tested on: Rattus norvegicus; assay: Neurotoxicity in rat assessed as neurological deficit at 500 mg/kg, po after 2 hrs; format: toxicity, organism-based; parameters: dose 500 mg/kg, route oral; settings: in vivo; procedure, shortened: as §1
[18] = tested on: Rattus norvegicus; assay: Neurotoxicity in rat assessed as neurological deficit at 500 mg/kg, po after 4 hrs; format: toxicity, organism-based; parameters: dose 500 mg/kg, route oral; settings: in vivo
Procedure, shortened: (§2)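 Rats dosed orally with test agent suspended in 0.5% methylcellulose and observed for up to 24 h (time-to-peak-effect design). Neurological deficit was scored as ataxia with loss of placing response and muscle tone. Two rats per dose per time point; results given as number toxic/number tested.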

[19] = tested on: Rattus norvegicus; assay: Neurotoxicity in rat assessed as neurological deficit at 500 mg/kg, po after 6 hrs; format: toxicity, organism-based; parameters: dose 500 mg/kg, route oral; settings: in vivo; procedure, shortened: as §2
[20] = tested on: Rattus norvegicus; assay: Neurotoxicity in rat assessed as neurological deficit at 500 mg/kg, po after 8 hrs; format: toxicity, organism-based; parameters: dose 500 mg/kg, route oral; settings: in vivo; procedure, shortened: as §2
[21] = tested on: Rattus norvegicus; assay: Neurotoxicity in rat assessed as neurological deficit at 500 mg/kg, po after 24 hrs; format: toxicity, organism-based; parameters: dose 500 mg/kg, route oral; settings: in vivo; procedure, shortened: as §1
[22] = tested on: Mus musculus; assay: Neurotoxicity in mouse assessed as inability to maintain equilibrium on rotarod at 130 mg/kg, ip after 0.25 hrs using rotarod test; format: toxicity, organism-based; parameters: dose 130 mg/kg, route intraperitoneal; settings: in vivo
Procedure, shortened: (§3)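 Drug given ip to mice as a suspension in 0.5% methylcellulose. At the stated time after dosing, each mouse was placed on a 1 inch knurled rod turning at 6 rpm. Neurotoxicity = inability to stay balanced at least 1 min in each of three trials. Scored as animals toxic/animals tested in small groups.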

[23] = tested on: Mus musculus; assay: Neurotoxicity in mouse assessed as inability to maintain equilibrium on rotarod at 130 mg/kg, ip after 0.5 hrs using rotarod test; format: toxicity, organism-based; parameters: dose 130 mg/kg, route intraperitoneal; settings: in vivo; procedure, shortened: as §3
[24] = tested on: Mus musculus; assay: Neurotoxicity in mouse assessed as inability to maintain equilibrium on rotarod at 130 mg/kg, ip after 1 hr by rotarod test; format: toxicity, organism-based; parameters: dose 130 mg/kg, route intraperitoneal; settings: in vivo; procedure, shortened: as §3
[25] = tested on: Mus musculus; assay: Neurotoxicity in mouse assessed as inability to maintain equilibrium on rotarod at 130 mg/kg, ip after 2 hrs using rotarod test; format: toxicity, organism-based; parameters: dose 130 mg/kg, route intraperitoneal; settings: in vivo; procedure, shortened: as §3
[26] = tested on: Mus musculus; assay: Anticonvulsant activity in ip dosed mouse assessed as time to show peak effect of protection against maximal electric shock-induced seizures; format: functional
Procedure, shortened: (§4)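 Time-to-peak-effect assay: MES protection read at 0.25–4 h after dosing. Mice ip (60–130 mg/kg), rats po (15 or 30 mg/kg) or ip (30 mg/kg). Groups of 4–8; result is protected/tested.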

[27] = tested on: Rattus norvegicus; assay: Anticonvulsant activity in po dosed rat assessed as time to show peak effect of protection against maximal electric shock-induced seizures; format: functional; procedure, shortened: as §4

## Cc1cccc(C)c1OCC(=O)NC1CCCCC1O.Cl (racemic; 1)
[1]
  Activity: Non-toxic
[2]
  Activity: Non-toxic
[3]
  Activity: Non-toxic
[4]
  Activity: Non-toxic
[5]
  Activity: Non-toxic
[6]
  Activity: Non-toxic
[7]
  Activity: Non-toxic
[8]
  Activity: Non-toxic
[9]
  Activity: Non-toxic
[10]
  Activity: Non-toxic
[11]
  Activity: Non-toxic
[12]
  Activity: Non-toxic
[13]
  Activity: Non-toxic
[14]
  Activity: Non-toxic
[15]
  Activity: Non-toxic
[16]
  Activity: Non-toxic
[17]
  Activity: Non-toxic
[18]
  Activity: Non-toxic
[19]
  Activity: Non-toxic
[20]
  Activity: Non-toxic
[21]
  Activity: Non-toxic
[22]
  Activity: Toxic
[23]
  Activity: Non-toxic
[24]
  Activity: Non-toxic
[25]
  Activity: Non-toxic
[26]
  Time: 0.25 h
[27]
  Time: 0.25 h
